Experimental data published in ChEMBL document CHEMBL1158033, “C-26 and C-30 apocarotenoids from seeds of Ditaxis heterantha with antioxidant activity and protection against DNA oxidative damage” (J Nat Prod, 2006).

Legend:
[1] = Antiradical activity assessed as DPPH radical scavenging activity at 1500 uM by spectrophotometry relative to control; format: physicochemical
Summary of the method: (§1)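 Sample (150–1500 μM; MeOH, or Et2O for lycopene, β-carotene, astaxanthin) added to 150 μM DPPH in MeOH and kept in the dark at ~20 °C for 60 min. Absorbance read at 520 nm. Activity = 100 × (1 − Asample/Acontrol), with control lacking sample. Triplicates; Tukey's test and Pearson correlation.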

[2] = Antiradical activity assessed as DPPH radical scavenging activity at 1050 uM by spectrophotometry relative to control; format: physicochemical; summary of the method: as §1
[3] = Antigenotoxic activity against H2O2-induced oxidative DNA damage in rat lymphocyte assessed as olive tail moment at 1000 uM by comet assay; format: functional
Summary of the method: (§2)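 Rat peripheral blood mononuclear cells isolated on Histopaque 1077, 1×10^7 cells/mL in cold PBS pH 7.4, viability >90% by trypan blue. Cells preincubated with sample in DMSO (5%) at 37 °C for 30 min, then H2O2 1 mM final, 37 °C for 10 min. Alkaline comet assay, ethidium bromide stain, image analysis of 50 cells, 400×. Mean ± SE of four values, one-way ANOVA.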

[4] = Antigenotoxic activity against H2O2-induced oxidative DNA damage in rat lymphocyte assessed as tail length at 500 uM by comet assay; format: functional; summary of the method: as §2
Lymphocyte = experiment: Antigenotoxic activity against H2O2-induced oxidative DNA damage in rat lymphocyte assessed as cauda tail moment at 1000 uM by comet assay; format: functional; summary of the method: as §2
[5] = Antigenotoxic activity against H2O2-induced oxidative DNA damage in rat lymphocyte assessed as olive tail moment at 500 uM by comet assay; format: functional; summary of the method: as §2
[6] = Antigenotoxic activity against H2O2-induced oxidative DNA damage in rat lymphocyte assessed as cauda tail moment at 500 uM by comet assay; format: functional; summary of the method: as §2
[7] = Antigenotoxic activity against H2O2-induced oxidative DNA damage in rat lymphocyte assessed as tail length at 1000 uM by comet assay; format: functional; summary of the method: as §2
[8] = Antiradical activity assessed as DPPH radical scavenging activity at 750 uM by spectrophotometry relative to control; format: physicochemical; summary of the method: as §1
[9] = Antiradical activity assessed as DPPH radical scavenging activity at 150 uM by spectrophotometry relative to control; format: physicochemical; summary of the method: as §1

Compound	Activity [1] [%]	Activity [2]	Activity [8]	Activity [9]	Activity [3] [a.u.]	Activity [4] [um]	Activity (Lymphocyte) [a.u.]	Activity [5] [a.u.]	Activity [6] [a.u.]	Activity [7] [um]
CC1=C(/C=C/C(C)=C/C=C/C(C)=C/C=C/C=C(C)/C=C/C=C(C)/C=C/C2=C(C)C(=O)[C@@H](O)CC2(C)C)C(C)(C)C[C@H](O)C1=O [ASTAXANTHIN]	52	Active	–	–	–	–	–	–	–	–
CC1=C(/C=C/C(C)=C/C=C/C(C)=C/C=C/C=C(C)/C=C/C=C(C)/C=C/C2=C(C)CCCC2(C)C)C(C)(C)CCC1 [BETA CAROTENE]	36	Active	–	–	–	–	–	–	–	–

Now from value to compound, other results behind:

Activity [1] [%]	Activity [2]	Activity [8]	Activity [9]	Compound	Activity [3] [a.u.]	Activity [4] [um]	Activity (Lymphocyte) [a.u.]	Activity [5] [a.u.]	Activity [6] [a.u.]	Activity [7] [um]
12	Active	–	–	COC(=O)/C(C)=C/C=C/C(C)=C/C=C/C=C(C)/C=C/C=C(C)/C=C/[C@]12O[C@@H](CC1(C)C)C[C@]2(C)O [DITAXIN]	8.21	35.94	12.27	11.58	18.8	28.15
21	Active	Active	Active	COC(=O)/C(C)=C/C=C/C=C(C)/C=C/C=C(C)/C=C/[C@@H]1C(C)=CC(=O)CC1(C)C [HETERANTHIN]	4.4	34.13	6.24	10.8	17.02	20.93
36	Active	–	–	CC(C)=CCC/C(C)=C/C=C/C(C)=C/C=C/C(C)=C/C=C/C=C(C)/C=C/C=C(C)/C=C/C=C(\C)CCC=C(C)C [LYCOPENE]	–	–	–	–	–	–
